Test results: ChEMBL document CHEMBL2396544, “1,4-Diaryl-substituted triazoles as cyclooxygenase-2 inhibitors: Synthesis, biological evaluation and molecular modeling studies” (Bioorg Med Chem, 2013)

What was measured:
[1] = target: T1, Prostaglandin G/H synthase 2 (Homo sapiens, UniProt P35354); test: Inhibition of human recombinant COX2 by fluorescence assay
T1 sequence (P35354 whole entry): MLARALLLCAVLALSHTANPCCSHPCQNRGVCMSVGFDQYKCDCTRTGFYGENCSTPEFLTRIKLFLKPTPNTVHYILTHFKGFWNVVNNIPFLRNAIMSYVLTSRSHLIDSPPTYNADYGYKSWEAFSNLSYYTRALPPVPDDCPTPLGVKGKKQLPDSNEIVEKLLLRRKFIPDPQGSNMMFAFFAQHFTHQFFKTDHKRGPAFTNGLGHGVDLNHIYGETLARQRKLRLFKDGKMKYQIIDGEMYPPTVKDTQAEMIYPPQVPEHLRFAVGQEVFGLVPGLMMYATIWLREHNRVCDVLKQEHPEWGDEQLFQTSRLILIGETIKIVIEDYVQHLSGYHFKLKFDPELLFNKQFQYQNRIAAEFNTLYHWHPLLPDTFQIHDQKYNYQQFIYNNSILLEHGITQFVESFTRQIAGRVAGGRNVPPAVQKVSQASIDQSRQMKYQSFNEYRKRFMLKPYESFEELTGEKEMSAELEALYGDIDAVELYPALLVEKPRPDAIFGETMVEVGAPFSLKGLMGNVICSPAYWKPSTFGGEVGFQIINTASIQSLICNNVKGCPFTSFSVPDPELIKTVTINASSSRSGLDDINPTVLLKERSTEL

[2] = Selectivity index, ratio of IC50 for ovine COX1 to IC50 for human recombinant COX2
Summary of the method: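 Ovine COX-1 and human recombinant COX-2 tested in parallel with a fluorescent COX inhibitor screening kit. […] The index is the COX-1 IC50 divided by the COX-2 IC50.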

[3] = target: T2, Prostaglandin G/H synthase 1 (Ovis aries, UniProt P05979); test: Inhibition of ovine COX1 by fluorescence assay
T2 sequence (P05979 whole entry): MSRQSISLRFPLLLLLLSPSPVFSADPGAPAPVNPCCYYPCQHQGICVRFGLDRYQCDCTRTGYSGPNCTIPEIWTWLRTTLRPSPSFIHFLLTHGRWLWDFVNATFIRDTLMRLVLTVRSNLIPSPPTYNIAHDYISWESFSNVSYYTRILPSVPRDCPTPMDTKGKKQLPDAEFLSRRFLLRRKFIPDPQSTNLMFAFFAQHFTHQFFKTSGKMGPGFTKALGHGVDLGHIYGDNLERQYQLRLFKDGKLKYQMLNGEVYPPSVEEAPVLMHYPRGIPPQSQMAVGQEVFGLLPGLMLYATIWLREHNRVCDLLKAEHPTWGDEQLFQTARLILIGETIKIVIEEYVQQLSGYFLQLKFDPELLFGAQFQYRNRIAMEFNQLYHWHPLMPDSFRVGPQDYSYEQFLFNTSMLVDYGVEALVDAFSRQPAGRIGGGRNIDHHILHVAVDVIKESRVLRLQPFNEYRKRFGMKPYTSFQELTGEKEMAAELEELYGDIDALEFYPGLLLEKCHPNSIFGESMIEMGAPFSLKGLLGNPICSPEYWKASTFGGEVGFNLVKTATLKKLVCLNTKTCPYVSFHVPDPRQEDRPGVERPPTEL
Summary of the method: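 Ovine COX-1 tested in vitro with a fluorescent COX-1/COX-2 inhibitor screening kit. Each value is the mean of three determinations, with deviation from the mean under 10%.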

For `NS(=O)(=O)c1ccc(Cn2cc(-c3ccccc3)nn2)cc1`, the IC50 [1] was 6.5 µM, the Ratio IC50 [2] was 6 and the IC50 [3] was 39 µM.

For `NS(=O)(=O)c1ccc(Cn2cc(-c3ccc(Cl)cc3)nn2)cc1`, the IC50 [1] was 28 µM, the Ratio IC50 [2] was greater than 3.6 and the IC50 [3] was greater than 100 µM.

For `COc1ccc(-c2cn(CCc3ccc(S(N)(=O)=O)cc3)nn2)cc1`, the IC50 [1] was 27 µM, the Ratio IC50 [2] was greater than 3.7 and the IC50 [3] was greater than 100 µM.

For `NS(=O)(=O)c1ccc(-n2cc(-c3ccc(F)cc3)nn2)cc1`, the IC50 [1] was 13.5 µM, the Ratio IC50 [2] was greater than 7.4 and the IC50 [3] was greater than 100 µM.

Molecule `NS(=O)(=O)c1ccc(-n2cc(-c3ccc(Cl)cc3)nn2)cc1` has an IC50 [1] of 1.3 µM, a Ratio IC50 [2] of 16.1 and an IC50 [3] of 21 µM.

With `COc1ccc(-c2cn(-c3ccc(S(N)(=O)=O)cc3)nn2)cc1` the IC50 [1] was 11 µM, the Ratio IC50 [2] was greater than 9.1 and the IC50 [3] was greater than 100 µM.

Work on `Cc1ccc(-c2cn(-c3ccc(S(N)(=O)=O)cc3)nn2)cc1` yielded an IC50 [1] of 14 µM, a Ratio IC50 [2] of 4.6 and an IC50 [3] of 65 µM.

In the case of `NS(=O)(=O)c1ccc(-n2cc(-c3ccccc3)nn2)cc1`, the IC50 [1] is reported as 1.3 µM, the Ratio IC50 [2] is reported as greater than 77 and the IC50 [3] is reported as greater than 100 µM.

Work on `NS(=O)(=O)c1ccc(CCn2cc(-c3ccc(Cl)cc3)nn2)cc1` yielded an IC50 [1] of 0.17 µM, a Ratio IC50 [2] greater than 588 and an IC50 [3] greater than 100 µM.

Molecule `Cc1ccc(-c2cn(Cc3ccc(S(N)(=O)=O)cc3)nn2)cc1` has an IC50 [1] of 1.2 µM, a Ratio IC50 [2] greater than 83 and an IC50 [3] greater than 100 µM.

With `COc1ccc(-c2cn(Cc3ccc(S(N)(=O)=O)cc3)nn2)cc1` the IC50 [1] was 13 µM, the Ratio IC50 [2] was greater than 7.7 and the IC50 [3] was greater than 100 µM.

`NS(=O)(=O)c1ccc(Cn2cc(-c3ccc(F)cc3)nn2)cc1` gave an IC50 [1] of 1.5 µM, a Ratio IC50 [2] of 13.3 and an IC50 [3] of 20 µM.

Molecule `NS(=O)(=O)c1ccc(CCn2cc(-c3ccccc3)nn2)cc1` has an IC50 [1] of 1.1 µM, a Ratio IC50 [2] greater than 91 and an IC50 [3] greater than 100 µM.

With `Cc1ccc(-c2cn(CCc3ccc(S(N)(=O)=O)cc3)nn2)cc1` the IC50 [1] was 3.4 µM, the Ratio IC50 [2] was greater than 29 and the IC50 [3] was greater than 100 µM.

`NS(=O)(=O)c1ccc(CCn2cc(-c3ccc(F)cc3)nn2)cc1` gave an IC50 [1] of 1 µM, a Ratio IC50 [2] greater than 100 and an IC50 [3] greater than 100 µM.
